Reference: ChEMBL document CHEMBL1153921, “Design, synthesis, and biological evaluation of novel 1-(1H-1,2,4-triazole-1-yl)-2-(2,4-difluorophenyl)-3-substituted benzylamino-2-propanols” (2009)
Values after ≈ are worked out from the molar mass of the structure shown.

Experiments:
Type in all cases: functional
Trichophyton rubrum = assay: Antimicrobial activity against Trichophyton rubrum by micro-broth dilution method
How it was run: (§1)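 Clinical isolates. Tested by broth microdilution in 96-well plates following NCCLS M27-A2. MIC80, the minimum concentration inhibiting growth by 80%, was recorded. Marketed reference antifungals were included as positive controls.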

Nannizzia gypsea = assay: Antimicrobial activity against Microsporum gypseum by micro-broth dilution method; how it was run: as §1
Pichia kudriavzevii = assay: Antimicrobial activity against Candida krusei by micro-broth dilution method; how it was run: as §1
Cryptococcus neoformans = assay: Antimicrobial activity against Cryptococcus neoformans by micro-broth dilution method
How it was run: (§2)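 ATCC standard strains. Broth microdilution in 96-well plates following NCCLS M27-A2 (reference broth dilution method for yeasts). Endpoint is MIC80, the lowest concentration giving 80% growth inhibition. Marketed reference antifungals ran alongside as positive controls.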

Candida albicans = assay: Antimicrobial activity against Candida albicans by micro-broth dilution method; how it was run: as §2
Candida tropicalis = assay: Antimicrobial activity against Candida tropicalis by micro-broth dilution method; how it was run: as §1
Aspergillus fumigatus = assay: Antimicrobial activity against Aspergillus fumigatus by micro-broth dilution method; how it was run: as §1
Candida parapsilosis = assay: Antimicrobial activity against Candida parapsilosis by micro-broth dilution method; conditions: Lodderomyces parapsilosis; how it was run: as §1

| SMILES | MIC80 (Trichophyton rubrum) [µg/mL] | MIC80 (Nannizzia gypsea) [µg/mL] | MIC80 (Pichia kudriavzevii) [µg/mL] | MIC80 (Cryptococcus neoformans) [µg/mL] | MIC80 (Candida albicans) [µg/mL] | MIC80 (Candida tropicalis) [µg/mL] | MIC80 (Aspergillus fumigatus) [µg/mL] | MIC80 (Candida parapsilosis) [µg/mL] |
| --- | --- | --- | --- | --- | --- | --- | --- | --- |
| CCCCN(Cc1cccc(F)c1)CC(O)(Cn1cncn1)c1ccc(F)cc1F (centres undefined) | 1 (≈ 2.39 µM) | 0.0625 (≈ 0.149 µM) | 1 (≈ 2.39 µM) | 0.25 (≈ 0.597 µM) | 0.0156 (≈ 0.0373 µM) | 0.25 (≈ 0.597 µM) | > 64 | 0.25 (≈ 0.597 µM) |
| CCCCN(Cc1ccc(F)cc1)CC(O)(Cn1cncn1)c1ccc(F)cc1F (centres undefined) | 1 (≈ 2.39 µM) | 0.0156 (≈ 0.0373 µM) | 1 (≈ 2.39 µM) | 0.25 (≈ 0.597 µM) | 0.25 (≈ 0.597 µM) | 0.25 (≈ 0.597 µM) | > 64 | 0.0625 (≈ 0.149 µM) |
| CC(C)N(Cc1ccc(Cl)cc1Cl)CC(O)(Cn1cncn1)c1ccc(F)cc1F (centres undefined) | 0.25 (≈ 0.549 µM) | 1 (≈ 2.2 µM) | 1 (≈ 2.2 µM) | 16 (≈ 35.1 µM) | 0.25 (≈ 0.549 µM) | 1 (≈ 2.2 µM) | > 64 | 1 (≈ 2.2 µM) |
| CCCCN(Cc1ccc(CC)cc1)CC(O)(Cn1cncn1)c1ccc(F)cc1F (centres undefined) | 4 (≈ 9.33 µM) | 1 (≈ 2.33 µM) | 1 (≈ 2.33 µM) | 0.25 (≈ 0.583 µM) | 0.0039 (≈ 0.0091 µM) | 1 (≈ 2.33 µM) | > 64 | 4 (≈ 9.33 µM) |
| CC(C)N(Cc1ccc([N+](=O)[O-])cc1)CC(O)(Cn1cncn1)c1ccc(F)cc1F (centres undefined) | 0.25 (≈ 0.579 µM) | 0.0156 (≈ 0.0362 µM) | 0.0625 (≈ 0.145 µM) | 0.25 (≈ 0.579 µM) | 0.0156 (≈ 0.0362 µM) | 0.25 (≈ 0.579 µM) | 64 (≈ 148 µM) | 0.0625 (≈ 0.145 µM) |
| CCCCN(Cc1ccccc1)CC(O)(Cn1cncn1)c1ccc(F)cc1F (centres undefined) | 0.25 (≈ 0.624 µM) | 0.0156 (≈ 0.039 µM) | 0.25 (≈ 0.624 µM) | 0.0625 (≈ 0.156 µM) | 0.0625 (≈ 0.156 µM) | 0.0625 (≈ 0.156 µM) | > 64 | 0.0625 (≈ 0.156 µM) |
| CCCCN(Cc1ccccc1F)CC(O)(Cn1cncn1)c1ccc(F)cc1F (centres undefined) | 1 (≈ 2.39 µM) | 0.25 (≈ 0.597 µM) | 0.25 (≈ 0.597 µM) | 0.25 (≈ 0.597 µM) | 0.0625 (≈ 0.149 µM) | 0.25 (≈ 0.597 µM) | 16 (≈ 38.2 µM) | 0.25 (≈ 0.597 µM) |
| CCCCN(Cc1ccccc1Cl)CC(O)(Cn1cncn1)c1ccc(F)cc1F (centres undefined) | 1 (≈ 2.3 µM) | 0.25 (≈ 0.575 µM) | 1 (≈ 2.3 µM) | 0.25 (≈ 0.575 µM) | 1 (≈ 2.3 µM) | 0.25 (≈ 0.575 µM) | > 64 | 0.25 (≈ 0.575 µM) |
| CCCCN(Cc1ccc(Br)cc1)CC(O)(Cn1cncn1)c1ccc(F)cc1F (centres undefined) | 0.25 (≈ 0.522 µM) | 1 (≈ 2.09 µM) | 1 (≈ 2.09 µM) | 0.25 (≈ 0.522 µM) | 4 (≈ 8.34 µM) | 1 (≈ 2.09 µM) | > 64 | 0.25 (≈ 0.522 µM) |
| CCCCN(Cc1ccc(C)cc1)CC(O)(Cn1cncn1)c1ccc(F)cc1F (centres undefined) | 1 (≈ 2.41 µM) | 0.25 (≈ 0.603 µM) | 1 (≈ 2.41 µM) | 0.25 (≈ 0.603 µM) | 4 (≈ 9.65 µM) | 1 (≈ 2.41 µM) | > 64 | 1 (≈ 2.41 µM) |
| CCCCN(Cc1ccc(Cl)cc1)CC(O)(Cn1cncn1)c1ccc(F)cc1F (centres undefined) | 1 (≈ 2.3 µM) | 1 (≈ 2.3 µM) | 1 (≈ 2.3 µM) | 1 (≈ 2.3 µM) | 1 (≈ 2.3 µM) | 1 (≈ 2.3 µM) | > 64 | 1 (≈ 2.3 µM) |
| CCCCN(Cc1ccccc1Br)CC(O)(Cn1cncn1)c1ccc(F)cc1F (centres undefined) | 1 (≈ 2.09 µM) | 0.25 (≈ 0.522 µM) | 1 (≈ 2.09 µM) | 0.25 (≈ 0.522 µM) | 1 (≈ 2.09 µM) | 0.25 (≈ 0.522 µM) | > 64 | 0.25 (≈ 0.522 µM) |
| CCCCN(Cc1ccc(Cl)cc1Cl)CC(O)(Cn1cncn1)c1ccc(F)cc1F (centres undefined) | 16 (≈ 34.1 µM) | 0.25 (≈ 0.533 µM) | 16 (≈ 34.1 µM) | 1 (≈ 2.13 µM) | 0.0039 (≈ 0.00831 µM) | 1 (≈ 2.13 µM) | > 64 | 4 (≈ 8.52 µM) |
| CCCCN(Cc1cccc(Cl)c1)CC(O)(Cn1cncn1)c1ccc(F)cc1F (centres undefined) | 1 (≈ 2.3 µM) | 0.25 (≈ 0.575 µM) | 1 (≈ 2.3 µM) | 0.25 (≈ 0.575 µM) | 1 (≈ 2.3 µM) | 1 (≈ 2.3 µM) | > 64 | 0.25 (≈ 0.575 µM) |
| CCCCN(Cc1ccccc1C)CC(O)(Cn1cncn1)c1ccc(F)cc1F (centres undefined) | 1 (≈ 2.41 µM) | 0.0156 (≈ 0.0376 µM) | 1 (≈ 2.41 µM) | 0.25 (≈ 0.603 µM) | 1 (≈ 2.41 µM) | 0.25 (≈ 0.603 µM) | > 64 | 0.25 (≈ 0.603 µM) |
| CCCCN(Cc1ccc([N+](=O)[O-])cc1)CC(O)(Cn1cncn1)c1ccc(F)cc1F (centres undefined) | 0.25 (≈ 0.561 µM) | 0.0625 (≈ 0.14 µM) | 1 (≈ 2.24 µM) | 0.0625 (≈ 0.14 µM) | 0.0156 (≈ 0.035 µM) | 0.0625 (≈ 0.14 µM) | > 64 | 0.25 (≈ 0.561 µM) |
| CCc1ccc(CN(CC(O)(Cn2cncn2)c2ccc(F)cc2F)C(C)C)cc1 (centres undefined) | 1 (≈ 2.41 µM) | 0.25 (≈ 0.603 µM) | 1 (≈ 2.41 µM) | 1 (≈ 2.41 µM) | 0.0625 (≈ 0.151 µM) | 1 (≈ 2.41 µM) | > 64 | 1 (≈ 2.41 µM) |
| C[C@@H]1[C@H](O)[C@@H](C)/C=C/C=C/C=C/C=C/C=C/C=C/C=C/[C@H](O[C@@H]2O[C@H](C)[C@@H](O)[C@H](N)[C@@H]2O)C[C@@H]2O[C@](O)(C[C@@H](O)C[C@@H](O)[C@H](O)CC[C@@H](O)C[C@@H](O)CC(=O)O[C@H]1C)C[C@H](O)[C@H]2C(=O)O [AMPHOTERICIN B] | 2 (≈ 2.16 µM) | 2 (≈ 2.16 µM) | 2 (≈ 2.16 µM) | 2 (≈ 2.16 µM) | 2 (≈ 2.16 µM) | 2 (≈ 2.16 µM) | 64 (≈ 69.3 µM) | 2 (≈ 2.16 µM) |
| OC(Cn1cncn1)(Cn1cncn1)c1ccc(F)cc1F [FLUCONAZOLE] | 4 (≈ 13.1 µM) | 0.25 (≈ 0.816 µM) | 4 (≈ 13.1 µM) | 1 (≈ 3.27 µM) | 0.5 (≈ 1.63 µM) | 1 (≈ 3.27 µM) | > 64 | 1 (≈ 3.27 µM) |
| CCC(C)n1ncn(-c2ccc(N3CCN(c4ccc(OCC5COC(Cn6cncn6)(c6ccc(Cl)cc6Cl)O5)cc4)CC3)cc2)c1=O (centres undefined) [ITRACONAZOLE] | 0.125 (≈ 0.177 µM) | 0.0625 (≈ 0.0886 µM) | 0.5 (≈ 0.709 µM) | 0.125 (≈ 0.177 µM) | 0.0625 (≈ 0.0886 µM) | 0.125 (≈ 0.177 µM) | 0.5 (≈ 0.709 µM) | 0.125 (≈ 0.177 µM) |
| CC(=O)N1CCN(c2ccc(OCC3COC(Cn4ccnc4)(c4ccc(Cl)cc4Cl)O3)cc2)CC1 (centres undefined) [KETOCONAZOLE] | 0.0625 (≈ 0.118 µM) | 0.0156 (≈ 0.0294 µM) | 0.25 (≈ 0.47 µM) | 0.0625 (≈ 0.118 µM) | 0.0156 (≈ 0.0294 µM) | 0.0625 (≈ 0.118 µM) | 1 (≈ 1.88 µM) | 0.0625 (≈ 0.118 µM) |
| CN(C/C=C/C#CC(C)(C)C)Cc1cccc2ccccc12 [TERBINAFINE] | 0.0625 (≈ 0.214 µM) | 4 (≈ 13.7 µM) | 16 (≈ 54.9 µM) | 1 (≈ 3.43 µM) | 4 (≈ 13.7 µM) | 0.0625 (≈ 0.214 µM) | 0.0625 (≈ 0.214 µM) | 0.25 (≈ 0.858 µM) |
| C[C@@H](c1ncncc1F)[C@](O)(Cn1cncn1)c1ccc(F)cc1F [VORICONAZOLE] | 0.0625 (≈ 0.179 µM) | 0.0039 (≈ 0.0112 µM) | 0.0625 (≈ 0.179 µM) | 0.0156 (≈ 0.0447 µM) | 0.0156 (≈ 0.0447 µM) | 0.0039 (≈ 0.0112 µM) | 0.25 (≈ 0.716 µM) | 0.0039 (≈ 0.0112 µM) |
